In publication PMC10582660 (Clinical and Translational Science, 2023):
Like-named read-outs stand apart in the source and are kept apart here.

Experiments:
[1] = type: in vivo, human
How it was run: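 Open-label fixed-sequence crossover in 16 healthy adults (8 male, 8 female), arms ≥7 days apart, fasted from midnight. Oral 60 mg test compound tablet with 240 mL water at 50°C (baseline) or brewed green tea. Acute: tea (one bag, 240 mL water, 80°C, 3 min, cooled to 50°C) given with dose, then at 4 and 8 h. Chronic: tea three times daily for 4 days, then day 5 as acute.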

[2] = molecular target: T1, OATP1B1 (Homo sapiens, UniProt Q9Y6L6); experiment: Raloxifene as a substrate for uptake transporters; type: in vitro ADME; settings: raloxifene 1, 10 μM, 2, 20 min, two‐fold cutoff
T1 sequence (Q9Y6L6 1-691): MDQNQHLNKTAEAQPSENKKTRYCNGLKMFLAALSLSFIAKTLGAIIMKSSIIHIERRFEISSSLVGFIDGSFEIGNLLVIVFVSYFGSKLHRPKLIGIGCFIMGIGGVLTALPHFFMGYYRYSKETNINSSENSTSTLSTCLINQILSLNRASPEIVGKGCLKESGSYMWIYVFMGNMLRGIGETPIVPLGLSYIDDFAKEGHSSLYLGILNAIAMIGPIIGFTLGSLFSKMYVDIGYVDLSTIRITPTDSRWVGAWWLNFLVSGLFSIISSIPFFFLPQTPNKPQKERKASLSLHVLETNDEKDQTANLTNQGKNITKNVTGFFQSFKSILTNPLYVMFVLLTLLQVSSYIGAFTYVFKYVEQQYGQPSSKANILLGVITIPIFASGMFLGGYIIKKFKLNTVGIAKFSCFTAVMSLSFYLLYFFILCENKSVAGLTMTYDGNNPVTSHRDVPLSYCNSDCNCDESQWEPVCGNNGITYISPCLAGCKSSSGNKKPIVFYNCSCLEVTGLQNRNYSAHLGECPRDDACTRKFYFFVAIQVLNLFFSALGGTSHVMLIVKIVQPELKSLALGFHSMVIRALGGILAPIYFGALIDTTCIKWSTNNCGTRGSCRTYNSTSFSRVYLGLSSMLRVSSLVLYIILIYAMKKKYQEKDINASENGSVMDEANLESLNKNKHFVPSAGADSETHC
How it was run: (§1)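 Uptake of test compound (1 and 10 μM, 2 and 20 min) measured in transporter-expressing HEK293 or MDCKII cells or inside-out membrane vesicles. Run with positive-control probe substrates and inhibitors, plus empty-vector or untransfected control cells. Fold-accumulation relative to control cells judged against a two-fold cutoff for substrate status.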

[3] = molecular target: T2, OAT3 (Homo sapiens, UniProt Q8TCC7); experiment: Raloxifene as a substrate for uptake transporters; type: in vitro ADME; settings: raloxifene 1, 10 μM, 2, 20 min, two‐fold cutoff
T2 sequence (Q8TCC7 1-542): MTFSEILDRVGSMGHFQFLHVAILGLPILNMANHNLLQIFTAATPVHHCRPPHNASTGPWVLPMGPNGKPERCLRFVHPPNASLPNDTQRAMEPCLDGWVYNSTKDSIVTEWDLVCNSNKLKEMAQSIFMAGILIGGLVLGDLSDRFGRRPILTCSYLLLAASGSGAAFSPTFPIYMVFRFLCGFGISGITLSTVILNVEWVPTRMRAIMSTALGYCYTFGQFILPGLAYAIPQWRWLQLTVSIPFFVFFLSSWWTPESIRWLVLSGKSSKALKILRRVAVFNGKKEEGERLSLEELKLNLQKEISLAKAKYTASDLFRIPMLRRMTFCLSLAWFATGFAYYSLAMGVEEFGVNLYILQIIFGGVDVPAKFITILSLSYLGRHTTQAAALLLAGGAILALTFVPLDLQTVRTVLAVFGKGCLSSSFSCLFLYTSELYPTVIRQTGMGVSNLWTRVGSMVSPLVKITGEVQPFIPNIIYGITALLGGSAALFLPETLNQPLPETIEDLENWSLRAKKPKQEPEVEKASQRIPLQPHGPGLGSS
How it was run: as §1

[4] = molecular target: T3, NTCP (Homo sapiens, UniProt Q14973); experiment: Raloxifene as a substrate for uptake transporters; type: in vitro ADME; settings: raloxifene 1, 10 μM, 2, 20 min, two‐fold cutoff
T3 sequence (Q14973 1-349): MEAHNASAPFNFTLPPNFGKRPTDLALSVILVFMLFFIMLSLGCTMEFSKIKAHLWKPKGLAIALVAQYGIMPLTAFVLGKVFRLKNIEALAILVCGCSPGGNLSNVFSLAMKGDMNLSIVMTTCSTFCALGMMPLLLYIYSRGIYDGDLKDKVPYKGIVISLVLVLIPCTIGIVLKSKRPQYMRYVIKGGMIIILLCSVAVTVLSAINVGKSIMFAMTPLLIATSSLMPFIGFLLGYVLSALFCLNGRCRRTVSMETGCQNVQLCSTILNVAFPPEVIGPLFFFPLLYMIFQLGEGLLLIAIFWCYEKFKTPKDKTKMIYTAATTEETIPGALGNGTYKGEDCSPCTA
How it was run: as §1

[5] = molecular target: T4, OAT1 (Homo sapiens, UniProt Q4U2R8); experiment: Raloxifene as a substrate for uptake transporters; type: in vitro ADME; settings: raloxifene 1, 10 μM, 2, 20 min, two‐fold cutoff
T4 sequence (Q4U2R8 1-563): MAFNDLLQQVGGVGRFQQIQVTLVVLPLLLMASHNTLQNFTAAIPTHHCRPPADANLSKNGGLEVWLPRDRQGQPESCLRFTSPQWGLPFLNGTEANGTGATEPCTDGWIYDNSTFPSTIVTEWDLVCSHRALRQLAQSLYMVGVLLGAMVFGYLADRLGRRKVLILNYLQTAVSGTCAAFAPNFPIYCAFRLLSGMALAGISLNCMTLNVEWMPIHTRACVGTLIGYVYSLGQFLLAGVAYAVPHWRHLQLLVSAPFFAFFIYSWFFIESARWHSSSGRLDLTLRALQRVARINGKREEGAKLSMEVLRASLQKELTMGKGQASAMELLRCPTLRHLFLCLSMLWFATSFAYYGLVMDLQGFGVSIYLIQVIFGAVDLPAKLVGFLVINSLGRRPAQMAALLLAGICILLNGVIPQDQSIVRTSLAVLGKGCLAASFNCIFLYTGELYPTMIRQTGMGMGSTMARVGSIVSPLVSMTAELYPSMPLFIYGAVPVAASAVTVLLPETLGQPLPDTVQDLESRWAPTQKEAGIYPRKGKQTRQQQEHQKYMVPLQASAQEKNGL
How it was run: as §1

[6] = upon acute and chronic green tea administration

For `O=C(c1ccc(OCCN2CCCCC2)cc1)c1c(-c2ccc(O)cc2)sc2cc(O)ccc12` [Raloxifene, raloxifene, reference compound], the “AUC0–48h green tea/baseline ratio (90% CI)” value ([1]; acute green tea vs baseline) was 0.53 (0.43–0.64), the “AUC0–96h green tea/baseline ratio (90% CI)” value ([1]; acute green tea vs baseline) was 0.57 (0.46–0.70) and the “Cmax,1 green tea/baseline ratio (90% CI)” value ([1]; acute green tea vs baseline) was 0.37 (0.28–0.50). The “t 1/2 green tea/baseline ratio (90% CI)” value ([1]; acute green tea vs baseline) was 0.95 (0.81–1.12), the “AUC0–96h green tea/baseline ratio (90% CI)” value ([1]; acute green tea vs baseline, listed as raloxifene) was 0.57 and the “geometric mean green tea/baseline raloxifene AUC0–96h ratio” value ([1]; after both acute and chronic administration) was ~ 0.60. For the same molecule, the half-life ([1]; both, human, plasma, oral, geometric mean terminal half‐life, unchanged upon acute and chronic green tea administration) was about 1440 min, the Tmax ([1]; both, human, plasma, oral, median t max,1, unchanged upon acute and chronic green tea administration) was about 2 h and the “AUC0–48h green tea/baseline ratio (90% CI)” value ([1]; chronic green tea vs baseline) was 0.56 (0.43–0.72). For the same molecule, the “AUC0–96h green tea/baseline ratio (90% CI)” value ([1]; chronic green tea vs baseline) was 0.66 (0.54–0.81), the “Cmax,1 green tea/baseline ratio (90% CI)” value ([1]; chronic green tea vs baseline) was 0.39 (0.24–0.64) and the “t 1/2 green tea/baseline ratio (90% CI)” value ([1]; chronic green tea vs baseline) was 0.89 (0.75–1.04). For the same molecule, the “AUC0–96h green tea/baseline ratio (90% CI)” value ([1]; chronic green tea vs baseline, listed as raloxifene) was 0.66, the “magnitude of the decrease in raloxifene AUC with green tea” value ([1]; main study) was ~ 40% and the tolerability ([1]; main study, 16 participants, no severe adverse events reported) was “well tolerated”. For the same molecule, the “AUC0–48h ratio” value [1, 6] was 0.53–0.56, the “Cmax,1 ratio” value [1, 6] was 0.37–0.39 and the “fold‐accumulation” value [2] was 1.04–1.19. For the same molecule, the “fold‐accumulation” value [3] was 0.75–1.03, the “fold‐accumulation” value [4] was 1.14–1.33 and the “fold‐accumulation” value [5] was 0.72–0.91.
